Source: ChEMBL document CHEMBL2086248, “Synthesis of some novel 1-(2-naphthyl)-2-(imidazol-1-yl)ethanone oxime ester derivatives and evaluation of their anticonvulsant activity” (Eur J Med Chem, 2012)
Active and inactive are the calls of the source.

Assays:
Mus musculus [1] = assay: Anticonvulsant activity in mouse assessed as protection against subcutaneous pentylenetetrazole-induced seizures at 100 mg/kg, ip after 4 hrs; assay type: functional, organism-based; design: dose 100 mg/kg
Summary of the method: (§1)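 Swiss albino mice (20-24 g) were dosed ip with a suspension in 30% aqueous PEG 400 and challenged 0.5 h or 4 h later. Protection meant no threshold seizure (clonic spasms lasting at least 5 s). Scored as number protected/number tested, one mouse per dose and time.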

Mus musculus [2] = assay: Neurotoxicity in mouse assessed as motor impairment at 300 mg/kg, ip after 4 hrs by rotarod test; assay type: toxicity, organism-based; design: dose 300 mg/kg, route intraperitoneal; details: in vivo
Summary of the method: (§2)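 Swiss albino mice (20-24 g) were dosed ip with a suspension in 30% aqueous PEG 400 and tested 0.5 h or 4 h later. They were placed on a knurled wooden rod 1 inch in diameter, rotating at 6 rpm. Toxicity meant failure to stay on the rod for at least 1 min in each of three trials. Scored as number toxic/number tested (4 mice at 0.5 h, 2 at 4 h).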

Mus musculus [3] = assay: Anticonvulsant activity in mouse assessed as protection against subcutaneous pentylenetetrazole-induced seizures at 100 mg/kg, ip after 0.5 hrs; assay type: functional, organism-based; design: dose 100 mg/kg; summary of the method: as §1
Mus musculus [4] = assay: Neurotoxicity in mouse assessed as motor impairment at 100 mg/kg, ip after 4 hrs by rotarod test; assay type: toxicity, organism-based; design: dose 100 mg/kg, route intraperitoneal; details: in vivo; summary of the method: as §2
Mus musculus [5] = assay: Neurotoxicity in mouse assessed as motor impairment at 100 mg/kg, ip after 0.5 hrs by rotarod test; assay type: toxicity, organism-based; design: dose 100 mg/kg, route intraperitoneal; details: in vivo; summary of the method: as §2
Mus musculus [6] = assay: Anticonvulsant activity in mouse assessed as protection against maximal electroshock-induced seizures at 100 mg/kg, ip after 4 hrs; assay type: functional, organism-based; design: dose 100 mg/kg
Summary of the method: (§3)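 Swiss albino mice (20-24 g) received an ip suspension in 30% aqueous PEG 400 and were tested 0.5 h and 4 h after dosing. Shock was delivered through corneal electrodes from a constant current unit, with 0.9% saline dropped into the eyes first. Protection meant abolition of the hind limb tonic extension. Scored as number protected/number tested, one mouse per dose and time.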

Mus musculus [7] = assay: Anticonvulsant activity in mouse assessed as protection against maximal electroshock-induced seizures at 300 mg/kg, ip after 4 hrs; assay type: functional, organism-based; design: dose 300 mg/kg; summary of the method: as §3
Mus musculus [8] = assay: Anticonvulsant activity in mouse assessed as protection against maximal electroshock-induced seizures at 100 mg/kg, ip after 0.5 hrs; assay type: functional, organism-based; design: dose 100 mg/kg; summary of the method: as §3
Mus musculus [9] = assay: Anticonvulsant activity in mouse assessed as protection against maximal electroshock-induced seizures at 30 mg/kg, ip after 0.5 hrs; assay type: functional, organism-based; design: dose 30 mg/kg; summary of the method: as §3
Mus musculus [10] = assay: Anticonvulsant activity in mouse assessed as protection against subcutaneous pentylenetetrazole-induced seizures at 30 mg/kg, ip after 0.5 hrs; assay type: functional, organism-based; design: dose 30 mg/kg; summary of the method: as §1
Mus musculus [11] = assay: Anticonvulsant activity in mouse assessed as protection against maximal electroshock-induced seizures at 300 mg/kg, ip after 0.5 hrs; assay type: functional, organism-based; design: dose 300 mg/kg; summary of the method: as §3
Mus musculus [12] = assay: Neurotoxicity in mouse assessed as motor impairment at 300 mg/kg, ip after 0.5 hrs by rotarod test; assay type: toxicity, organism-based; design: dose 300 mg/kg, route intraperitoneal; details: in vivo; summary of the method: as §2
Mus musculus [13] = assay: Anticonvulsant activity in mouse assessed as protection against subcutaneous pentylenetetrazole-induced seizures at 300 mg/kg, ip after 0.5 hrs; assay type: functional, organism-based; design: dose 300 mg/kg; summary of the method: as §1
Mus musculus [14] = assay: Neurotoxicity in mouse assessed as motor impairment at 30 mg/kg, ip after 4 hrs by rotarod test; assay type: toxicity, organism-based; design: dose 30 mg/kg, route intraperitoneal; details: in vivo; summary of the method: as §2
Mus musculus [15] = assay: Anticonvulsant activity in mouse assessed as protection against subcutaneous pentylenetetrazole-induced seizures at 30 mg/kg, ip after 4 hrs; assay type: functional, organism-based; design: dose 30 mg/kg; summary of the method: as §1
Mus musculus [16] = assay: Anticonvulsant activity in mouse assessed as protection against maximal electroshock-induced seizures at 30 mg/kg, ip after 4 hrs; assay type: functional, organism-based; design: dose 30 mg/kg; summary of the method: as §3
Mus musculus [17] = assay: Neurotoxicity in mouse assessed as motor impairment at 30 mg/kg, ip after 0.5 hrs by rotarod test; assay type: toxicity, organism-based; design: dose 30 mg/kg, route intraperitoneal; details: in vivo; summary of the method: as §2
Mus musculus [18] = assay: Anticonvulsant activity in mouse assessed as protection against subcutaneous pentylenetetrazole-induced seizures at 300 mg/kg, ip after 4 hrs; assay type: functional, organism-based; design: dose 300 mg/kg; summary of the method: as §1

Row | SMILES | Activity (Mus musculus [1]) | Activity (Mus musculus [2]) | Activity (Mus musculus [3]) | Activity (Mus musculus [4]) | Activity (Mus musculus [5]) | Activity (Mus musculus [6]) | Activity (Mus musculus [7]) | Activity (Mus musculus [8]) | Activity (Mus musculus [9]) | Activity (Mus musculus [10]) | Activity (Mus musculus [11]) | Activity (Mus musculus [12]) | Activity (Mus musculus [13]) | Activity (Mus musculus [14]) | Activity (Mus musculus [15]) | Activity (Mus musculus [16]) | Activity (Mus musculus [17]) | Activity (Mus musculus [18])
1 | COc1cccc(C(=O)O/N=C(\Cn2ccnc2)c2ccc3ccccc3c2)c1 | inactive | Non-toxic | inactive | Non-toxic | Non-toxic | inactive | inactive | inactive | inactive | inactive | Active | Non-toxic | inactive | Non-toxic | inactive | inactive | Non-toxic | inactive
2 | O=C(O/N=C(\Cn1ccnc1)c1ccc2ccccc2c1)c1ccccc1 | inactive | Non-toxic | inactive | Non-toxic | Non-toxic | Active | Active | Active | inactive | inactive | Active | Non-toxic | inactive | Non-toxic | inactive | Active | Non-toxic | Active
3 | Cl.O=C(ON=C(Cn1ccnc1)c1ccc2ccccc2c1)C1CCCCC1 (mixture of isomers) | inactive | Non-toxic | Active | Non-toxic | Non-toxic | inactive | inactive | Active | inactive | inactive | Active | Non-toxic | Active | Non-toxic | inactive | inactive | Non-toxic | inactive
4 | CCCCCC(=O)O/N=C(\Cn1ccnc1)c1ccc2ccccc2c1.Cl | inactive | Non-toxic | inactive | Non-toxic | Non-toxic | inactive | inactive | inactive | inactive | inactive | inactive | Non-toxic | inactive | Non-toxic | inactive | inactive | Non-toxic | inactive
5 | Cc1ccccc1C(=O)O/N=C(\Cn1ccnc1)c1ccc2ccccc2c1 | inactive | Non-toxic | inactive | Non-toxic | Non-toxic | inactive | Active | inactive | inactive | inactive | Active | Non-toxic | inactive | Non-toxic | inactive | inactive | Non-toxic | inactive
6 | CCC(=O)O/N=C(\Cn1ccnc1)c1ccc2ccccc2c1.Cl | inactive | Non-toxic | inactive | Non-toxic | Non-toxic | inactive | inactive | Active | inactive | inactive | Active | Non-toxic | Active | Non-toxic | inactive | inactive | Non-toxic | inactive
7 | C/C=C(\C)C(=O)O/N=C(\Cn1ccnc1)c1ccc2ccccc2c1.Cl | inactive | Non-toxic | inactive | Non-toxic | Non-toxic | inactive | inactive | inactive | inactive | inactive | inactive | Non-toxic | inactive | Non-toxic | inactive | inactive | Non-toxic | Active
8 | O=C(O/N=C(\Cn1ccnc1)c1ccc2ccccc2c1)c1cccc(Cl)c1 | inactive | Non-toxic | inactive | Non-toxic | Non-toxic | Active | Active | Active | inactive | inactive | Active | Non-toxic | inactive | Non-toxic | inactive | inactive | Non-toxic | inactive
9 | O=C(O/N=C(\Cn1ccnc1)c1ccc2ccccc2c1)c1cccc([N+](=O)[O-])c1 | inactive | Non-toxic | inactive | Non-toxic | Non-toxic | inactive | Active | inactive | inactive | inactive | inactive | Non-toxic | inactive | Non-toxic | inactive | inactive | Non-toxic | inactive
10 | Cl.O=C(/C=C/c1ccccc1)O/N=C(\Cn1ccnc1)c1ccc2ccccc2c1 | inactive | Non-toxic | inactive | Non-toxic | Non-toxic | inactive | inactive | Active | Active | inactive | Active | Non-toxic | inactive | Non-toxic | inactive | inactive | Non-toxic | inactive
11 | O=C1NC(=O)C(c2ccccc2)(c2ccccc2)N1 [PHENYTOIN] | inactive | Toxic | inactive | Toxic | Non-toxic | Active | Active | Active | Active | inactive | Active | Toxic | inactive | Non-toxic | inactive | Active | Non-toxic | inactive
12 | COc1ccccc1C(=O)O/N=C(\Cn1ccnc1)c1ccc2ccccc2c1 | inactive | Non-toxic | Active | Non-toxic | Non-toxic | Active | Active | Active | inactive | inactive | Active | Non-toxic | Active | Non-toxic | inactive | Active | Non-toxic | inactive
